pIC50: −log10 of the molar value. In brackets after ≈: the same amount, converted by molar mass.
How the values were obtained:
Staphylococcus aureus [1] = experiment: Antibacterial activity against Staphylococcus aureus ATCC 25923 incubated […] by microdilution resazurin assay; format: functional
Staphylococcus aureus [2] = experiment: Antibacterial activity against methicillin resistant Staphylococcus aureus clinical isolate 1 incubated […] by microdilution resazurin assay; format: functional
Staphylococcus aureus [3] = experiment: Antibacterial activity against methicillin resistant Staphylococcus aureus clinical isolate 2 incubated […] by microdilution resazurin assay; format: functional
Staphylococcus aureus [4] = experiment: Antibacterial activity against methicillin resistant Staphylococcus aureus clinical isolate 3 incubated for 7 to 14 days by microdilution resazurin assay
Staphylococcus aureus [5] = experiment: Antibacterial activity against methicillin resistant Staphylococcus aureus clinical isolate 4 incubated for 7 to 14 days by microdilution resazurin assay
Staphylococcus aureus [6] = experiment: Antibacterial activity against methicillin resistant Staphylococcus aureus clinical isolate 5 incubated […] by microdilution resazurin assay; format: functional
Staphylococcus aureus [7] = experiment: Antibacterial activity against methicillin resistant Staphylococcus aureus clinical isolate 6 incubated […] by microdilution resazurin assay; format: functional
Staphylococcus aureus [8] = experiment: Antibacterial activity against methicillin resistant Staphylococcus aureus clinical isolate 7 incubated […] by microdilution resazurin assay; format: functional
Staphylococcus aureus [9] = experiment: Antibacterial activity against methicillin resistant Staphylococcus aureus clinical isolate 8 incubated […] by microdilution resazurin assay; format: functional
Staphylococcus aureus [10] = experiment: Antibacterial activity against methicillin resistant Staphylococcus aureus clinical isolate 9 incubated […] by microdilution resazurin assay; format: functional
Staphylococcus aureus [11] = experiment: Antibacterial activity against methicillin resistant Staphylococcus aureus clinical isolate 10 incubated […] by microdilution resazurin assay; format: functional
[12] = Cytotoxicity against human WS1 cells by resazurin reduction assay; format: cell-based
In short: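 WS1 human fibroblast line; resazurin reduction test, slightly modified from an earlier method. Etoposide served as positive control.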

[13] = Staphylococcus aureus, ATCC 25923, read-out: MIC
[14] = Staphylococcus aureus, isolate 1, read-out: MIC
[15] = Staphylococcus aureus, isolate 2, read-out: MIC
[16] = Staphylococcus aureus, isolate 5, read-out: MIC
[17] = Staphylococcus aureus, isolate 6, read-out: MIC
[18] = Staphylococcus aureus, isolate 7, read-out: MIC
[19] = Staphylococcus aureus, isolate 8, read-out: MIC
[20] = Staphylococcus aureus, isolate 9, read-out: MIC
[21] = Staphylococcus aureus, isolate 10, read-out: MIC

Molecule | MIC (Staphylococcus aureus [1]; [13]) | MIC (Staphylococcus aureus [2]; [14]) | MIC (Staphylococcus aureus [3]; [15]) | MIC (Staphylococcus aureus [4]) | MIC (Staphylococcus aureus [5]) | MIC (Staphylococcus aureus [6]; [16]) | MIC (Staphylococcus aureus [7]; [17]) | MIC (Staphylococcus aureus [8]; [18]) | MIC (Staphylococcus aureus [9]; [19]) | MIC (Staphylococcus aureus [10]; [20]) | MIC (Staphylococcus aureus [11]; [21]) | pIC50 ([12]; Homo sapiens, WS1) | MIC (Staphylococcus aureus [2]) | MIC (Staphylococcus aureus [3]) | MIC (Staphylococcus aureus [9]) | other results
COc1ccc(CCC(=O)c2c(O)c(C/C=C/c3ccc(O)cc3)c(O)c3c2O[C@@H](c2ccc(O)cc2)[C@H](C/C=C/c2ccc(O)cc2)C3)cc1 (racemic) | 13 µM (≈ 8.9 µg/mL) | 6 µM (≈ 4.11 µg/mL) | 6 µM (≈ 4.11 µg/mL) | 3 µM (≈ 2.05 µg/mL) | 13 µM (≈ 8.9 µg/mL) | 13 µM (≈ 8.9 µg/mL) | 6 µM (≈ 4.11 µg/mL) | 6 µM (≈ 4.11 µg/mL) | 13 µM (≈ 8.9 µg/mL) | 13 µM (≈ 8.9 µg/mL) | 13 µM (≈ 8.9 µg/mL) | < 5.00 | – | – | – | –
O=C(CCc1ccccc1)c1c(O)c2c(c3c1O[C@@H](c1ccc(O)cc1)[C@H](C/C=C/c1ccc(O)cc1)C3)O[C@@H](c1ccc(O)cc1)[C@H](O)C2 (racemic) | 6 µM (≈ 4.02 µg/mL) | 6 µM (≈ 4.02 µg/mL) | 6 µM (≈ 4.02 µg/mL) | 6 µM (≈ 4.02 µg/mL) | 6 µM (≈ 4.02 µg/mL) | 6 µM (≈ 4.02 µg/mL) | 6 µM (≈ 4.02 µg/mL) | 6 µM (≈ 4.02 µg/mL) | 6 µM (≈ 4.02 µg/mL) | 6 µM (≈ 4.02 µg/mL) | 6 µM (≈ 4.02 µg/mL) | < 5.00 | – | – | – | –
O=C(CCc1ccccc1)c1c(O)c2c(c3c1OC(c1ccc(O)cc1)C(C/C=C/c1ccc(O)cc1)C3)OC(c1ccc(O)cc1)C(C/C=C/c1ccc(O)cc1)C2 (racemic; form 1) | – | > 50 µM | > 50 µM | > 50 µM | > 50 µM | > 50 µM | > 50 µM | > 50 µM | > 50 µM | > 50 µM | > 50 µM | – | – | – | – | pIC50 [12]: 5.64
O=C(CCc1ccccc1)c1c(O)c2c(c3c1OC(c1ccc(O)cc1)C(C/C=C/c1ccc(O)cc1)C3)OC(c1ccc(O)cc1)C(C/C=C/c1ccc(O)cc1)C2 (racemic; form 2) | > 50 µM | – | – | – | – | – | – | – | – | – | – | – | – | – | – | pIC50 [12]: < 5.00
O=C(CCc1ccccc1)c1c(O)cc(O)c2c1OC(c1ccc(O)cc1)CC2 (single isomer, unassigned; (+)) | 6 µM (≈ 2.34 µg/mL) | – | – | – | – | – | – | – | – | – | – | – | 13 µM (≈ 5.08 µg/mL) | 13 µM (≈ 5.08 µg/mL) | 13 µM (≈ 5.08 µg/mL) | MIC (Staphylococcus aureus [7]): 25 µM (≈ 9.76 µg/mL)
O=C(CCc1ccccc1)c1c(O)cc(O)c2c1OC(c1ccc(O)cc1)C(O)C2 (stereo in doubt; (+)-15) | 25 µM (≈ 10.2 µg/mL) | – | – | – | – | – | – | – | – | – | – | – | 25 µM (≈ 10.2 µg/mL) | – | 25 µM (≈ 10.2 µg/mL) | MIC (Staphylococcus aureus [7]): 25 µM (≈ 10.2 µg/mL); MIC (Staphylococcus aureus [10]): 25 µM (≈ 10.2 µg/mL)
COc1ccc(CCC(=O)c2c(O)cc(O)c3c2OC(c2ccc(O)cc2)C(O)C3)cc1 (stereo in doubt; (+)-16) | 25 µM (≈ 10.9 µg/mL) | – | – | – | – | – | – | – | – | – | – | – | >50 µM | 50 µM (≈ 21.8 µg/mL) | 50 µM (≈ 21.8 µg/mL) | MIC (Staphylococcus aureus [6]): >50 µM; MIC (Staphylococcus aureus [11]): >50 µM
O=C(CCc1ccccc1)c1c(O)cc2c(c1O)CC(O)C(c1ccc(O)cc1)O2 (stereo in doubt; (+)-17) | 50 µM (≈ 20.3 µg/mL) | – | – | – | – | – | – | – | – | – | – | – | – | – | 50 µM (≈ 20.3 µg/mL) | MIC (Staphylococcus aureus [8]): 50 µM (≈ 20.3 µg/mL); MIC (Staphylococcus aureus [11]): >50 µM
O=C(CCc1ccccc1)c1c(O)cc(O)c2c1OC(c1ccc(O)cc1)CC2 (stereo in doubt; (-)-12) | – | – | – | 6 µM (≈ 2.34 µg/mL) | – | 6 µM (≈ 2.34 µg/mL) | 13 µM (≈ 5.08 µg/mL) | 6 µM (≈ 2.34 µg/mL) | – | 13 µM (≈ 5.08 µg/mL) | 13 µM (≈ 5.08 µg/mL) | < 5.00 | 6 µM (≈ 2.34 µg/mL) | 6 µM (≈ 2.34 µg/mL) | 6 µM (≈ 2.34 µg/mL) | –
O=C(CCc1ccccc1)c1c(O)cc(O)c2c1OC(c1ccc(O)cc1)C(O)C2 (stereo in doubt; (-)-15) | – | 50 µM (≈ 20.3 µg/mL) | 25 µM (≈ 10.2 µg/mL) | 50 µM (≈ 20.3 µg/mL) | 50 µM (≈ 20.3 µg/mL) | 25 µM (≈ 10.2 µg/mL) | 50 µM (≈ 20.3 µg/mL) | 25 µM (≈ 10.2 µg/mL) | 50 µM (≈ 20.3 µg/mL) | 50 µM (≈ 20.3 µg/mL) | 25 µM (≈ 10.2 µg/mL) | < 5.00 | – | – | – | –
COc1ccc(CCC(=O)c2c(O)cc(O)c3c2OC(c2ccc(O)cc2)C(O)C3)cc1 (stereo in doubt; (-)-16) | – | 50 µM (≈ 21.8 µg/mL) | 25 µM (≈ 10.9 µg/mL) | 25 µM (≈ 10.9 µg/mL) | – | – | 50 µM (≈ 21.8 µg/mL) | 25 µM (≈ 10.9 µg/mL) | > 50 µM | 50 µM (≈ 21.8 µg/mL) | 25 µM (≈ 10.9 µg/mL) | < 5.00 | – | – | – | MIC (Staphylococcus aureus [6]): 13 µM (≈ 5.67 µg/mL)
GENTAMICIN | – | – | – | – | – | – | – | – | – | – | – | – | 0.05 µM | 0.04 µM | 0.09 µM | MIC (Staphylococcus aureus [1]): 0.03 µM; MIC (Staphylococcus aureus [6]): 0.08 µM; MIC (Staphylococcus aureus [7]): 0.05 µM; MIC (Staphylococcus aureus [8]): 0.07 µM; MIC (Staphylococcus aureus [10]): 0.07 µM; MIC (Staphylococcus aureus [11]): 0.07 µM

Source: ChEMBL document CHEMBL4425163, “Structure elucidation of anti-methicillin resistant Staphylococcus aureus (MRSA) flavonoids from balsam poplar buds” (Bioorg Med Chem, 2016)
